# ASAP1 GAP inh = inhibitors of human ASAP1 ArfGAP activity, primary screen, biochemical, fluorescence polarization; Arf-GAP with SH3 domain, ANK repeat and PH domain-containing protein 1 (Homo sapiens), …; ASAP1-stimulated ARF1 GTP hydrolysis, GDP FP detection; inhibition, % at 16.5 µM; actives 0.19% (n = 360,000); in the data active means inhibition above about 25%;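 further: 0% = vehicle with enzyme and substrate and 100% = no enzyme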
# PREPL inh = PREPL enzyme inhibitors, primary screen, biochemical, fluorescence polarization. inhibition, % at 5.96 µM. AID 2751, 2010. Prolyl endopeptidase-like (Homo sapiens), Q4J6C6. actives 0.68% (n = 320,000). recombinant PREPL, fluorescence polarization activity-based probe; in the data active means inhibition above about 43%;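 further: 0% = enzyme with DMSO and 100% = wells lacking enzyme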
# IDE cell inh = human IDE inhibitors in live cells, primary screen, fluorescence polarization, HEK cells, FAbetaB substrate; Insulin-degrading enzyme (Homo sapiens), P14735; FAbetaB cleavage; inhibition, % at 5.59 µM; actives 0.41% (n = 320,000);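 active means percent inhibition above the average of all tested compounds plus 3 SD, set per screening campaign, cut at about 16% in these data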;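 further: IDE supplied by intact live HEK cells; FP after avidin binding of uncleaved biotin substrate so inhibition keeps polarization high; 0% = DMSO wells and 100% = 60 µM reference IDE inhibitor Ii1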
# IDE cell activ = human IDE activators in live cells, primary screen, fluorescence polarization, HEK cells, FAbeta-B substrate. Insulin-degrading enzyme (Homo sapiens), P14735. FAbeta-B cleavage; 0% vehicle, 100% cell-free pure enzyme wells. activation, % at 5.96 µM. actives 0.073% (n = 340,000);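 active means activation above the mean of all tested compounds plus 3 SD, set per screening campaign, cut at about 17% in these data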
# ARFGAP1 inhibitor = inhibitors of rat ARFGAP1 GAP activity, primary screen, biochemical, fluorescence polarization, GDP tracer; inhibition, % at 16.5 µM; AID 651572, 2012; Arfgap1-stimulated ARF1 GTP hydrolysis, GDP FP detection; actives 0.26% (n = 360,000);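 active means inhibition above a per-plate limit, mean inhibition of low control wells plus 3 SD, cut at about 25% in these data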;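 further: 0% = DMSO wells with enzyme and 100% = wells lacking Arfgap1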
# Target sequence (Q62848 1-136 limits assumed): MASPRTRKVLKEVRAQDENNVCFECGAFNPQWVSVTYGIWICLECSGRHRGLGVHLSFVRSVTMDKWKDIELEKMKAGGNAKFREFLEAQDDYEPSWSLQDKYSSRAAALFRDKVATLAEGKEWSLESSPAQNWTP
#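 Replicates: Single well per compound | Assay system: Truncated rat Arfgap1 GAP domain | Control set: No-Arfgap1 wells (100%) versus DMSO full-reaction wells (0%) | Times: Enzyme reaction 120 min at 25 °C after 20 min preincubation | Reagent: Human ARF1(Δ1-17)-GTP substrate | Measured by: Tracer-displacement fluorescence polarization with EDTA stop, 620/688 nm | Measure: Percent inhibition of Arfgap1-stimulated GTP hydrolysis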
# ARFGAP1 confirm = ARFGAP1 inhibitor hit confirmation, biochemical, fluorescence polarization, triplicate; shares compounds with ARFGAP1 inhibitor; ARFGAP1-stimulated ARF1 GTP hydrolysis, GDP tracer FP; inhibition, % at 16.5 µM; actives 30% (n = 890);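 active means average inhibition over triplicates above the hit cutoff set in the earlier primary screen, cut at about 25% in these data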;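 further: 0% = Arfgap1 plus ARF1-GTP with DMSO and 100% = wells lacking Arfgap1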
# * marks the source's active call; other numbers are inactive results; / = no result shown. A selection: hits, their analogues and other compounds. The true share with any hit is near 1.2%.
SMILES,ASAP1 GAP inh,PREPL inh,IDE cell inh,IDE cell activ,ARFGAP1 inhibitor,ARFGAP1 confirm
CCCCc1c(O)nc(SCC(=O)c2ccccc2)n(-c2ccccc2OC)c1=O,-14,18,3,4,-3,/
O=C1CSc2ccc(C(=O)Nc3cccc(S(=O)(=O)Nc4ccc(Br)cc4)c3)cc2N1,15,-32,1,-2,33*,25*
COc1ccc(C)cc1Nc1n[n+](-c2ccccc2)c(-c2cc(OC)c(OC)cc2Br)s1,-9,5,4,0,13,/
C[C@@H]1CCCCO[C@@H](CN(C)CC2CCCCC2)[C@@H](C)CN([C@H](C)CO)C(=O)c2cc(NC(=O)Nc3ccc4c(c3)OCO4)ccc2O1,6,/,/,/,-17,/
Cc1ccc(-n2nc3c(c2NC(=O)c2cccs2)CS(=O)(=O)C3)c(C)c1,-4,-5,-6,5,2,/
NC(=O)c1ccc(NC(=O)COC(=O)/C=C/c2cn(-c3ccccc3)nc2-c2cccnc2)cc1,12,-12,-1,3,30*,46*
S=C(NCc1cccnc1)Nc1cc(Cl)cc(Cl)c1,1,-42,-1,4,25*,1
COc1ccc(O)c(-c2cc(-c3ccccc3Cl)[nH]n2)c1,17,28,2,5,30*,17
CCCc1cc(=O)oc2cc(OCC(=O)NCCc3c[nH]c4ccccc34)ccc12,-4,-24,0,1,26*,8
Cc1cnc(C(=O)OC(C)C(=O)NC2CCCc3ccccc32)cn1 (configuration not stated),-10,-2,3,10,8,/
C[C@]12CCC(O)CC1=CCC1C2CC[C@]2(C)/C(=N\NC(N)=S)CCC12 (some centres not stated),-2,-5,3,-5,-4,/
Cc1cccc(Nc2ncccc2C(=O)NCc2cccs2)c1C,8,9,5,0,26*,7
O=C1CC(N2CCC(c3nc4ccccc4s3)CC2)C(=O)N1Cc1ccccc1 (configuration not stated),17,5,-3,-3,37*,4
Cc1cc(=O)n(C2CCS(=O)(=O)C2)[nH]1 (configuration not stated),-1,13,9,/,29*,-8
COc1ccccc1C(=O)NCCC(=O)Nc1ccc(S(=O)(=O)N2CCCC(C)C2)cc1 (configuration not stated),-1,4,4,2,28*,3
COC(=O)[C@@]12C[C@@H](CC(=O)NCC34CC5CC(CC(C5)C3)C4)C(=O)N(Cc3ccccc3)C1=CCC(C)(C)C2,4,/,/,/,10,/
Cn1cnnc1SCC(=O)Nc1ccccc1Oc1ccccc1,-2,2,8,0,-6,/
CN1CCN(c2ccc(Cl)cc2NC(=O)/C=C/c2ccc(F)cc2)CC1,17,-1,1,2,25*,9
CCC[C@@H]1CCCO[C@@](C(=O)NCCN2CCOCC2)(C(F)(F)F)C1,6,0,-5,3,31*,-5
COc1ccc2cc(CO)c3cc(OC)c(OC)cc3c2c1,6,35,5,-5,11,/
COc1cc(/C=N/Nc2ncnc3sc4c(c23)CCC4)ccc1O,19,/,/,5,26*,11
O=C(Nc1ccncc1)c1cn(-c2ccccc2)nc1-c1cccs1,12,7,-1,-4,26*,13
CC1(C(=O)NS(=O)(=O)c2ccc(Cl)s2)CCN1C(=O)C1(c2ccc(Cl)cc2)CCC1 (configuration not stated),-3,/,/,/,-9,/
COCn1c(-c2ccc(OC)c(OC)c2)nc2ccccc21,14,11,12,-5,1,/
CCC(=O)NC(C)c1cc(Cl)c2ccccc2c1O (configuration not stated),-16,12,5,-1,-6,/
Cc1ccc(S(=O)(=O)Nc2ccc(C(=O)NC3CC3)cc2)cc1,-5,6,-2,1,0,/
O=C(COc1ccccc1[N+](=O)[O-])N(C1CCCCC1)C1CCS(=O)(=O)C1 (configuration not stated),3,5,-3,0,-11,/
CC(OC(=O)Cc1n[nH]c(=O)c2ccccc12)C(=O)Nc1ccc(F)cc1Cl (configuration not stated),1,-8,-1,0,0,/
CC(C)N1CCN(Cc2ccc(-c3ccccc3Cl)o2)CC1CCO (configuration not stated),-11,23,0,1,29*,8
